Among the data in ChEMBL document CHEMBL1772939, “Ferruginenes A-C from Rhododendron ferrugineum and their cytotoxic evaluation” (J Nat Prod, 2011) are IC50 and Activity values, retold here.

pIC50: −log10 of the molar value. The source made the active and inactive calls. No cut-off for these calls is given here. Some results are limits rather than exact numbers.

Assay [1] deals with HL-60. Put plainly: Cytotoxicity against human HL60 cells assessed as cell viability after 24 hrs by tryptan blue staining-based cell counting. It counts as functional. The conditions noted are these: HL-60, 24 h. In outline: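 HL-60 promyelocytic leukemia cells (ATCC) kept in RPMI 1640 with 10% heat-inactivated FBS, 1% L-glutamine, 1% penicillin/streptomycin, 37 C, 5% CO2. Seeded at 0.1 × 10^6 cells/mL, grown 24 h, then exposed 24 h to compounds or 0.3% DMSO solvent. Suspension cells stained with 0.4% trypan blue and counted on a viability analyzer; IC50 from three independent experiments.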

The nature of assay [2]: Cytotoxicity against human HeLaS3 cells assessed as cell viability after 24 hrs by tryptan blue staining-based cell counting. It counts as functional. The conditions noted are these: HeLa S3, 24 h. In outline:
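HeLa-S3 cervix carcinoma cells (ATCC) grown in RPMI 1640 with 10% heat-inactivated FBS, 1% L-glutamine, 1% penicillin/streptomycin at 37 C, 5% CO2. Plated at 0.1 × 10^6 cells/mL for 24 h, then treated 24 h with compounds or 0.3% DMSO. Cells trypsinized, stained with 0.4% trypan blue, counted on a viability analyzer; IC50 from three independent experiments.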

Assay [3] has as its system MCF7. Nature of the assay: Cytotoxicity against human MCF7 cells assessed as cell viability after 24 hrs by tryptan blue staining-based cell counting. It is filed as functional. The conditions noted are these: MCF7, 24 h. Summed up: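 MCF-7 breast adenocarcinoma cells (ATCC) in DMEM with 10% heat-inactivated FBS, 1% L-glutamine, 1% penicillin/streptomycin, 37 C, 5% CO2. Cultured at 0.2 × 10^6 cells/mL for 48 h before 24 h exposure to compounds or 0.3% DMSO. Trypsinized cells stained with 0.4% trypan blue and counted on a viability analyzer; IC50 from three independent experiments.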

The test system of assay [4] is HEK293. Nature of the assay: Cytotoxicity against human HEK293 cells assessed as cell viability after 24 hrs by tryptan blue staining-based cell counting. The conditions noted are these: HEK293, 24 h. In outline: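 HEK293 cells from ATCC, kept in DMEM with 10% heat-inactivated FBS, 1% L-glutamine, 1% penicillin/streptomycin, 37 C, 5% CO2. Seeded at 0.1 × 10^6 cells/mL in 24-well plates, grown 24 h, then exposed to compounds or 0.3% DMSO solvent for 24 h. Trypsinized cells stained with 0.4% trypan blue and counted by viability analyzer; IC50 from three independent experiments.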

Assay [5] deals with T1, 5-hydroxytryptamine receptor 1A (Homo sapiens) (UniProt P08908).
T1 sequence (whole entry): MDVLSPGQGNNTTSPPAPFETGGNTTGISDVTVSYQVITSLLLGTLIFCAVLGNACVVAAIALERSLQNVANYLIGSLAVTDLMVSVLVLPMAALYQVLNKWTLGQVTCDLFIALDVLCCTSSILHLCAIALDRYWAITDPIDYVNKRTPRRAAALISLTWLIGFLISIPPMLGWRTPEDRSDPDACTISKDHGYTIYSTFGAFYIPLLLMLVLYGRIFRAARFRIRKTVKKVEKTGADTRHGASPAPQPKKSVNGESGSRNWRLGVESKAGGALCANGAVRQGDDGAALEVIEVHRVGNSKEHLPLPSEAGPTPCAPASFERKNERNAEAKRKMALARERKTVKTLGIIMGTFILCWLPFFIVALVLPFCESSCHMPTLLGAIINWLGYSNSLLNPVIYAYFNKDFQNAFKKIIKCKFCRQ
Nature of the assay: Binding affinity to 5HT1A receptor at 20 uM by radioligand displacement assay.

Assay [6] has as its target Transient receptor potential cation channel subfamily V member 1 (Homo sapiens) (UniProt Q8NER1). Nature of the assay: Binding affinity to TRPV1 receptor at 20 uM by radioligand displacement assay. Background: In a radioligand displacement assay an active substance lowers the binding of a labelled ligand.
Assay [7] deals with Cannabinoid receptor 2 (Homo sapiens) (UniProt P34972). Nature of the assay: Binding affinity to CB2 receptor at 20 uM by radioligand displacement assay.
In assay [8] the target is Cannabinoid receptor 1 (Homo sapiens) (UniProt P21554). Put plainly: Binding affinity to CB1 receptor at 20 uM by radioligand displacement assay.
Cannabinoid receptor 1 (Homo sapiens), sequence (P21554 whole entry): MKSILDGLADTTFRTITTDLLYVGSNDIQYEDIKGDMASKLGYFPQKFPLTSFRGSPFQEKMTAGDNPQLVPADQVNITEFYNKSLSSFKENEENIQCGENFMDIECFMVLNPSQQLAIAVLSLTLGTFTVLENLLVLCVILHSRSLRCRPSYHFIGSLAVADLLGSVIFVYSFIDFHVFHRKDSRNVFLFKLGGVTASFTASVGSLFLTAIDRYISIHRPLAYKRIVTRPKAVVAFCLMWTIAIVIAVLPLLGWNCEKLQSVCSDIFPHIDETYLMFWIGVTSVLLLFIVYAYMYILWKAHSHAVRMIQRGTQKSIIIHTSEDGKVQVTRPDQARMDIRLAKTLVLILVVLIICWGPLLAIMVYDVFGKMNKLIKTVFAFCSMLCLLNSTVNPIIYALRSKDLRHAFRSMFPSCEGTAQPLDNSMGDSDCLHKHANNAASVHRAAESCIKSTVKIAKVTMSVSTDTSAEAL

Cannabinoid receptor 2 (Homo sapiens), sequence (P34972 whole entry): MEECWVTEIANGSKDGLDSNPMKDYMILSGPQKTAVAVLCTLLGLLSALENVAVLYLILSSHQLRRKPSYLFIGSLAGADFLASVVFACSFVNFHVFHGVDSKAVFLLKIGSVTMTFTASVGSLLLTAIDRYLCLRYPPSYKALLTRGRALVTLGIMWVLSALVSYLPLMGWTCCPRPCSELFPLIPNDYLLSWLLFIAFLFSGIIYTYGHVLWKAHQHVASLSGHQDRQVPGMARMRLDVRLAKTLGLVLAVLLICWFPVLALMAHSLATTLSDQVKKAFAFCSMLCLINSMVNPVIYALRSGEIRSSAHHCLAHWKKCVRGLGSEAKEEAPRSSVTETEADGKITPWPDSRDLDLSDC
Transient receptor potential cation channel subfamily V member 1 (Homo sapiens), sequence (Q8NER1 whole entry): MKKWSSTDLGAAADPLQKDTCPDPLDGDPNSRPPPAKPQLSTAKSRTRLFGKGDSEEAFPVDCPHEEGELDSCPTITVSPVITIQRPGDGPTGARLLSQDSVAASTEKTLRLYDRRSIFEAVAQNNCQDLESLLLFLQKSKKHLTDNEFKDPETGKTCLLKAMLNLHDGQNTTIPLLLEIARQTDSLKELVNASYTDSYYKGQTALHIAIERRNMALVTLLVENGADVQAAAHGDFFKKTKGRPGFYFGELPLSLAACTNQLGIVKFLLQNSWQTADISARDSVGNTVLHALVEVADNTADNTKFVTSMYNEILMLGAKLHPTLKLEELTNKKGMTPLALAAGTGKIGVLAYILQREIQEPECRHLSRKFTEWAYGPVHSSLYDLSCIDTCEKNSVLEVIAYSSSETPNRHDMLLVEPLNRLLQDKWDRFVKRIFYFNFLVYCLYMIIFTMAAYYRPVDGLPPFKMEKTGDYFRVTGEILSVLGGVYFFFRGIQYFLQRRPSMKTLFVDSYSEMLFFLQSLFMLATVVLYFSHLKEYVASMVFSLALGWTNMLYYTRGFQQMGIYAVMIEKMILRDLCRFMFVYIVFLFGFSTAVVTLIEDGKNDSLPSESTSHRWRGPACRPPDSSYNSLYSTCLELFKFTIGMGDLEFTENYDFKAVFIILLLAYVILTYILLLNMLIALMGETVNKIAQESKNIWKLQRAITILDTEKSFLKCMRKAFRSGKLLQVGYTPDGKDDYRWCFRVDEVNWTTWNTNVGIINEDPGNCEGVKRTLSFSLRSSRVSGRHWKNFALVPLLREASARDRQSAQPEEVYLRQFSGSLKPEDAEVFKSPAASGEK

As for `C=C(C)C(O)CCC(=C)[C@@H]1CCC(C)=C[C@H]1c1c(O)cc(C)cc1O` (mixture of isomers) [FERRUGINENE C], the pIC50 was less than 4.86 in assay [1], less than 4.70 in assay [2], less than 4.70 in assay [3] and less than 4.70 in assay [4]. Besides, the result in assay [5], in assay [6] and in assay [8] was inactive. Moreover, the outcome in assay [7] was Active.

Regarding `C=C(C)C(O)CCC(=C)[C@@H]1CC[C@](C)(O)[C@H]2Oc3cc(C)cc(O)c3[C@@H]12` (some centres not stated) [FERRUGINENE A], the pIC50 in assay [1], in assay [2] and in assay [3] was less than 4.70 each time. Besides, the outcome in assay [5], in assay [6], in assay [7] and in assay [8] was inactive.

Take `C=C(C/C=C/C(C)(C)O)[C@@H]1CC[C@](C)(O)[C@H]2Oc3cc(C)cc(O)c3[C@@H]12` [FERRUGINENE B]: the negative logarithm of the IC50 (pIC50) in assay [1], in assay [2] and in assay [3] was less than 4.70 each time. Moreover, the outcome in assay [5], in assay [7] and in assay [8] was inactive. For the same molecule, in assay [6], the outcome was Active.

Usually pIC50 stands for −log10 of the IC50, conventionally taken in molar units.
